Measured values: ChEMBL document CHEMBL1129970, “Biologically active conformer of the effector region of human C5a and modulatory effects of N-terminal receptor binding determinants on activity” (J Med Chem, 1997)

Experiments:
Homo sapiens [1] = species on record: Homo sapiens; assay: Spasmogenic activity was measured by the ability to induce smooth muscle contraction in human fetal artery; format: functional, Muscle tissue
Method in brief: (§1)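 Human fetal artery smooth muscle contraction; full dose–response curves for recombinant human C5a or each peptide in the same tissue preparation. EC50 is the concentration giving 50% of the maximal response, read relative to the C5a maximum. pD2 = −log EC50 (M), averaged per peptide ± SE. Log potency ratio pD2(C5a) − pD2(peptide) is computed within each experiment. Relative potency = antilog(−Δ) × 100.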

Homo sapiens [2] = species on record: Homo sapiens; assay: Tested for the ability to stimulate beta-glucuronidase release from human polymorphonuclear cells (PMN) (n=4); format: functional
Method in brief: (§2)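 Human PMNs pretreated with cytochalasin B (5 μg/mL, 10 min, 37 °C), then 10⁶ cells stimulated for 60 min at 37 °C. β-Glucuronidase in the supernatant is assayed with 0.01 M p-nitrophenyl β-D-glucuronide (0.1 M acetate, pH 4, 18 h) in triplicate. Reaction stopped with glycine pH 10 and read at 415 nm. pD2 is taken from dose–response curves against the C5a EC50. Efficacy is given relative to C5a maximum (100%).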

Homo sapiens [3] = species on record: Homo sapiens; assay: Log potency ratio [pD2(C5a)-pD2(peptide)] was determined in human polymorphonuclear cells (PMN) (n=4); format: functional; method in brief: as §2
Homo sapiens [4] = species on record: Homo sapiens; assay: Log potency ratio [pD2(C5a)-pD2(peptide)] was determined in human fetal artery; format: functional; method in brief: as §1
Homo sapiens [5] = species on record: Homo sapiens; assay: Relative potency of peptide to stimulate beta-glucuronidase release from human polymorphonuclear cells (PMN) (n=4); format: functional; method in brief: as §2
Homo sapiens [6] = species on record: Homo sapiens; assay: Relative potency of peptide for human fetal artery was determined; format: functional; method in brief: as §1
Homo sapiens [7] = species on record: Homo sapiens; assay: Maximum efficacy relative to C5a (100%) for human polymorphonuclear cells (PMN) was determined (n=4); format: functional; method in brief: as §2
[8] = Selectivity of peptide was determined from antilog[pD2(fetal artery)-pD2 (PMN enzyme release)] (n=7); format: functional
Method in brief: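 Selectivity = antilog[pD2(fetal artery) − pD2(PMN β-glucuronidase release)]. pD2 values come from full dose–response curves in each assay, each generated alongside C5a.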

Homo sapiens [9] = species on record: Homo sapiens; assay: Effective concentration to stimulate beta-glucuronidase release from human polymorphonuclear cells (PMN) (n=4); format: functional; method in brief: as §2
Homo sapiens [10] = species on record: Homo sapiens; assay: Effective concentration to induce smooth muscle contraction in human fetal artery; format: functional; settings: Muscle tissue; method in brief: as §1
Homo sapiens [11] = species on record: Homo sapiens; assay: Effective concentration to stimulate beta-glucuronidase release from human polymorphonuclear cells (PMN) (n=5); format: functional; method in brief: as §2

Structure (SMILES) | EC50 (Homo sapiens [9]) | EC50 (Homo sapiens [10]) | also measured
CSCC[C@H](NC(=O)[C@@H]1CCCN1C(=O)[C@H](CCCCN)NC(=O)[C@H](Cc1ccccc1)NC(=O)[C@H](CO)NC(=O)[C@H](Cc1ccc(O)cc1)NC(=O)CCCCCNC(=O)[C@H](Cc1c[nH]c2ccccc12)NC(=O)[C@@H](N)CC(=O)O)C(=O)N1CCC[C@H]1C(=O)N[C@@H](CC(C)C)C(=O)N[C@H](C)C(=O)N[C@@H](CCCN=C(N)N)C(=O)O [listing 1 of 2 here] | – | – | pD2 (Homo sapiens [1]): 6.96; pD2 (Homo sapiens [2]): 5.14; Mean log concentration ratio (Homo sapiens [3]): 2.3; Mean log concentration ratio (Homo sapiens [4]): 0.91; Potency (Homo sapiens [5]): 0.5%; Potency (Homo sapiens [6]): 8.5%; C5a max (Homo sapiens [7]): 173%; Selectivity [8]: 66
CSCC[C@H](NC(=O)[C@@H]1CCCN1C(=O)[C@H](CCCCN)NC(=O)[C@H](Cc1ccccc1)NC(=O)[C@H](CO)NC(=O)[C@H](Cc1ccc(O)cc1)NC(=O)CCCCCNC(=O)[C@H](Cc1c[nH]c2ccccc12)NC(=O)[C@@H](N)CC(=O)O)C(=O)N1CCC[C@H]1C(=O)N[C@@H](CC(C)C)C(=O)N[C@H](C)C(=O)N[C@@H](CCCN=C(N)N)C(=O)O [listing 2 of 2 here] | 7.2 µM | 0.2 µM | –
CSCC[C@H](NC(=O)[C@@H]1CCCN1C(=O)[C@H](CCCCN)NC(=O)[C@H](Cc1ccccc1)NC(=O)[C@H](CO)NC(=O)[C@H](Cc1ccc(O)cc1)NC(=O)CCCCCNC(=O)[C@H](Cc1c[nH]c2ccccc12)NC(=O)[C@@H](N)CCCCN)C(=O)N1CCC[C@H]1C(=O)N[C@@H](CC(C)C)C(=O)N[C@H](C)C(=O)N[C@@H](CCCN=C(N)N)C(=O)O | – | 0.1 µM | EC50 (Homo sapiens [11]): 2.5 µM

Second part, led by results:

EC50 (Homo sapiens [9]) | EC50 (Homo sapiens [10]) | Structure (SMILES) | also measured
2 µM | 0.07 µM | CSCC[C@H](NC(=O)[C@@H]1CCCN1C(=O)[C@H](CCCCN)NC(=O)[C@H](Cc1ccccc1)NC(=O)[C@H](CO)NC(=O)[C@H](Cc1ccc(O)cc1)NC(=O)CNC(=O)CNC(=O)CNC(=O)[C@H](CCCCN)NC(=O)CNC(=O)[C@H](CCCCN)NC(=O)CNC(=O)[C@@H](N)CCCCN)C(=O)N1CCC[C@H]1C(=O)N[C@@H](CC(C)C)C(=O)N[C@H](C)C(=O)N[C@@H](CCCN=C(N)N)C(=O)O | –
3.9 µM | 0.2 µM | CSCC[C@H](NC(=O)[C@@H]1CCCN1C(=O)[C@H](CCCCN)NC(=O)[C@H](Cc1ccccc1)NC(=O)[C@H](CO)NC(=O)[C@H](Cc1ccc(O)cc1)NC(=O)[C@H](CCCCN)NC(=O)CNC(=O)[C@H](CCCCN)NC(=O)CNC(=O)[C@@H](N)CCCCN)C(=O)N1CCC[C@H]1C(=O)N[C@@H](CC(C)C)C(=O)N[C@H](C)C(=O)N[C@@H](CCCN=C(N)N)C(=O)O | –
4.9 µM | 0.1 µM | CSCC[C@H](NC(=O)[C@@H]1CCCN1C(=O)[C@H](CCCCN)NC(=O)[C@H](Cc1ccccc1)NC(=O)[C@H](CO)NC(=O)[C@H](Cc1ccc(O)cc1)NC(=O)CCCCCNC(=O)[C@H](CCCCN)NC(=O)CNC(=O)[C@@H](N)CCCCN)C(=O)N1CCC[C@H]1C(=O)N[C@@H](CC(C)C)C(=O)N[C@H](C)C(=O)N[C@@H](CCCN=C(N)N)C(=O)O | –
6.7 µM | 0.1 µM | CSCC[C@H](NC(=O)[C@@H]1CCCN1C(=O)[C@H](CCCCN)NC(=O)[C@H](Cc1ccccc1)NC(=O)[C@H](CO)NC(=O)[C@H](Cc1ccc(O)cc1)NC(=O)CCCCCNC(=O)[C@H](CCCCN)NC(=O)CNC(=O)[C@H](CCCCN)NC(=O)CNC(=O)[C@@H](N)CCCCN)C(=O)N1CCC[C@H]1C(=O)N[C@@H](CC(C)C)C(=O)N[C@H](C)C(=O)N[C@@H](CCCN=C(N)N)C(=O)O | –
